Experimental data reported in ChEMBL document CHEMBL4627381, “Licochalcone A Selectively Resensitizes ABCG2-Overexpressing Multidrug-Resistant Cancer Cells to Chemotherapeutic Drugs” (J Nat Prod, 2020).

Columns and labels:
[1] = tested on: HEK293; test: Effect on Colchicine-induced cytotoxicity against HEK293 cells assessed as fold change in colchicine IC50 at 2 uM after 72 hrs by CCK8 assay relative to colchicine IC50; assay type: cell-based; conditions: human, hek293, 72 h
Procedure, shortened: (§1)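 Reversal assay in parental pcDNA-HEK293 and transfected HEK293 lines (ABCB1 for colchicine, ABCC1 for etoposide, ABCG2 for mitoxantrone/topotecan). Substrate drug series was given with or without nontoxic modulator (0.5, 1.0, 2.0 or 3.0 μM) for 72 h, with a CCK-8 read-out. Fold-reversal is substrate IC50 without modulator divided by IC50 with modulator. Three independent experiments.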

[2] = tested on: S1; test: Induction of apoptosis in human S1 cells assessed as necrotic cells at 10 uM incubated for 48 hrs in presence of topotecan by annexin V/propidium iodide staining based flow cytometry (reference value: 0.2%); assay type: functional
Procedure, shortened: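 S1 cells were exposed for 48 h to DMSO, 10 μM compound, 5 μM topotecan, or 5 μM topotecan plus 10 μM compound. They were then stained with 1.25 μg/mL annexin V–FITC and 0.1 mg/mL PI for 15 min at room temperature. 10000 cells per sample were analysed by flow cytometry; three independent experiments.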

[3] = molecular target: T1, Broad substrate specificity ATP-binding cassette transporter ABCG2 (Homo sapiens, UniProt Q9UNQ0); test: Inhibition of ABCG2 (unknown origin)-mediated pheophorbide A efflux in H460-MX20 cells incubated for 1 hr by FACScan flow cytometry; assay type: cell-based
T1 sequence (Q9UNQ0 whole entry): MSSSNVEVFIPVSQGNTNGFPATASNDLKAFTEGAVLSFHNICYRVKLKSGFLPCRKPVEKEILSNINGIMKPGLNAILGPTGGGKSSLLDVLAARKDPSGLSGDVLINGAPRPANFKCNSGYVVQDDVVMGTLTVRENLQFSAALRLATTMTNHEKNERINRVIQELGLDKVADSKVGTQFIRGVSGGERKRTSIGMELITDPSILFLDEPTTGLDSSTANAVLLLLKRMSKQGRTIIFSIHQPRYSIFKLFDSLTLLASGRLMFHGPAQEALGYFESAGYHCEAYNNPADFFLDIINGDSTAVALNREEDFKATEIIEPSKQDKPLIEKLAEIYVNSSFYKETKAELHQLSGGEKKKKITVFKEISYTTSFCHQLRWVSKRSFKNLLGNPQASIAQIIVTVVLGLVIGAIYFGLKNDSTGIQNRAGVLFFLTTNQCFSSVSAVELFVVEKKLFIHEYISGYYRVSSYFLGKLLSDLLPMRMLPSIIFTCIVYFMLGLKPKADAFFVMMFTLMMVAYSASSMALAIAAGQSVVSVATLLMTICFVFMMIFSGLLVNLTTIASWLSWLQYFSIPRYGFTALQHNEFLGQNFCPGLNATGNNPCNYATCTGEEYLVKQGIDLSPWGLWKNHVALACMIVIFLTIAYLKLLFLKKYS
Procedure, shortened: (§2)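 Cells held drug-free 7 days. 3 × 10^5 cells were suspended in IMDM with 5% FCS and loaded with pheophorbide A (ex 395/em 670 nm) for 1 h, with or without LCA (20 μM for single-concentration accumulation) or Ko143 3 μM as reference. Read immediately by flow cytometry. Efflux inhibition was run over a concentration range; mean ± SD of three experiments.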

[4] = tested on: S1; test: Induction of apoptosis in human S1 cells assessed as viable cells at 10 uM incubated for 48 hrs in presence of topotecan by annexin V/propidium iodide staining based flow cytometry (reference value: 94.1%); assay type: functional; conditions: S1, 48 h, read-out: Activity
[5] = tested on: HEK293; test: Effect on mitoxantrone-induced cytotoxicity against HEK293 cells assessed as fold change in mitoxantrone IC50 at 0.5 uM after 72 hrs by CCK8 assay relative to mitoxantrone IC50; assay type: cell-based; conditions: human, hek293, 72 h; procedure, shortened: as §1
[6] = molecular target: T2, Multidrug resistance-associated protein 1 (Homo sapiens, UniProt P33527); test: Reversal of human ABCC1-mediated multidrug resistance in HEK293/MRP1 cells assessed as fold-change in etoposide IC50 at 2 uM after 72 hrs by CCK8 relative to etoposide IC50; assay type: cell-based
T2 sequence (P33527 whole entry): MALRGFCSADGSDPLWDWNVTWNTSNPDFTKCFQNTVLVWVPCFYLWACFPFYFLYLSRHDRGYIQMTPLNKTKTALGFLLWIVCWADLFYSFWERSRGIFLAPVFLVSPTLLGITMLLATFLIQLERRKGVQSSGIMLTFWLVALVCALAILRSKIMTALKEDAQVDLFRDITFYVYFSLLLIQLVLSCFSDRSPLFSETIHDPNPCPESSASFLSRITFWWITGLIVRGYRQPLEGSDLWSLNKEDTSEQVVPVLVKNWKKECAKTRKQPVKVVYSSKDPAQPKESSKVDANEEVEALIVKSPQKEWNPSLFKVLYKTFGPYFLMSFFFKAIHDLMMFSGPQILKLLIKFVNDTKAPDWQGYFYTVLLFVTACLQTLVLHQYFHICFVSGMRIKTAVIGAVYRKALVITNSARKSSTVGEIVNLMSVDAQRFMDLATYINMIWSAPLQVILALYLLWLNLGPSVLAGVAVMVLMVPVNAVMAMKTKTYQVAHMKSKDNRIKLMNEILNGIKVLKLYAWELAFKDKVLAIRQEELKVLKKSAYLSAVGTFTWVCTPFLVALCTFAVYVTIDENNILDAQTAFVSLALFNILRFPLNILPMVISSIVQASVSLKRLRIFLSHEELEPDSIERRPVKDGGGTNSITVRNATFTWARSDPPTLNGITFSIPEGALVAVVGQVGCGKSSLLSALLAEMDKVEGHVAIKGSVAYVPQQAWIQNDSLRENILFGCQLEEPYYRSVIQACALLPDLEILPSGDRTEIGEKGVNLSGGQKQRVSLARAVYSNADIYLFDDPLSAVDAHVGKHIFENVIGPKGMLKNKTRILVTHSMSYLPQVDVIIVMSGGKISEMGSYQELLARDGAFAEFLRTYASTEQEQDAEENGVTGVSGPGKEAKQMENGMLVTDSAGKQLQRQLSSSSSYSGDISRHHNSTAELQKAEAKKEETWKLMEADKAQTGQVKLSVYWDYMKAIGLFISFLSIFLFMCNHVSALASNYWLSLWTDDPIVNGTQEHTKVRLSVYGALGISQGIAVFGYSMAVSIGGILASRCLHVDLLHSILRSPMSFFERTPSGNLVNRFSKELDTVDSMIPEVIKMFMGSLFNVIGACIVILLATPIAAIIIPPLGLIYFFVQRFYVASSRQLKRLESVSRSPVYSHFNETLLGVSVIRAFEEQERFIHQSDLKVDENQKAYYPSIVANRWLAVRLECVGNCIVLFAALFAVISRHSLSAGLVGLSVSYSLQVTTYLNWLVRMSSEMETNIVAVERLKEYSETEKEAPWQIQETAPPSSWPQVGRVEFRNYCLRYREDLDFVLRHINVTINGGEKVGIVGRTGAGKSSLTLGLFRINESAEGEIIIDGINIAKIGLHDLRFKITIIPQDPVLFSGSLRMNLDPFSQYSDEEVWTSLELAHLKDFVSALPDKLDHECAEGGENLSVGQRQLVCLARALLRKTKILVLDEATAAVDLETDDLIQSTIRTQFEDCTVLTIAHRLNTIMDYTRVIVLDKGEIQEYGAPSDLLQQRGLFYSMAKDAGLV
Procedure, shortened: (§3)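 Cells were seeded at 5000/well for 24 h, then given colchicine, etoposide, mitoxantrone or topotecan ± non-toxic modulator (0.5–3.0 μM) for 72 h, with DMSO up to 0.5%. IC50 came from fitted curves (mean ± SD, three experiments). Fold-reversal = IC50 without modulator ÷ IC50 with modulator.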

[7] = molecular target: T1, Broad substrate specificity ATP-binding cassette transporter ABCG2; test: Reversal of human ABCG2-mediated multidrug resistance in HEK293/R482 cells assessed as fold-change in topotecan IC50 at 2 uM after 72 hrs by CCK8 relative to topotecan IC50; assay type: cell-based; procedure, shortened: as §3
[8] = tested on: LS180; test: Upregulation of ABCB1 mRNA expression in human LS180 cells at 1 uM by […] relative to control; assay type: functional
[9] = tested on: HEK293; test: Induction of Calcein-AM accumulation in HEK293 cells at 20 uM incubated for 10 mins by FACScan flow cytometry; assay type: cell-based; conditions: human, hek293, 10 min
Procedure, shortened: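 Parental HEK293 cells (3 × 10^5) were resuspended in IMDM with 5% FCS and given calcein-AM with or without 20 μM modulator for 10 min. Intracellular calcein (ex 485/em 535 nm) was measured by flow cytometry; at least three independent experiments.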

[10] = molecular target: T1, Broad substrate specificity ATP-binding cassette transporter ABCG2; test: Inhibition of ABCG2 (unknown origin)-mediated pheophorbide A efflux in human S1 cells incubated for 1 hr by FACScan flow cytometry; assay type: cell-based; conditions: s1, 1 h; procedure, shortened: as §2
[11] = molecular target: T1, Broad substrate specificity ATP-binding cassette transporter ABCG2; test: Reversal of human ABCG2-mediated multidrug resistance in HEK293/R482 cells assessed as fold-change in topotecan IC50 at 0.5 uM after 72 hrs by CCK8 relative to topotecan IC50; assay type: cell-based; procedure, shortened: as §3
[12] = molecular target: T2, Multidrug resistance-associated protein 1; test: Modulation of human ABCC1 expressed in HEK293/MRP1 cells assessed as increase in intracellular calcein-AM accumulation at 20 uM incubated for 10 mins by FACScan flow cytometry; assay type: cell-based
Procedure, shortened: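 Cells held drug-free 7 days. 3 × 10^5 cells in IMDM with 5% FCS were loaded with calcein-AM for 10 min, with or without 20 μM LCA. Reference inhibitors were tariquidar 3 μM (ABCB1) and MK-571 25 μM (ABCC1). Calcein fluorescence (ex 485/em 535 nm) was read by flow cytometry; at least three independent experiments.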

[13] = tested on: HEK293; test: Effect on etoposide-induced cytotoxicity against HEK293 cells assessed as fold change in etoposide IC50 at 1 uM after 72 hrs by CCK8 assay relative to etoposide IC50; assay type: cell-based; conditions: human, hek293, 72 h; procedure, shortened: as §1
[14] = tested on: HEK293; test: Effect on mitoxantrone-induced cytotoxicity against HEK293 cells assessed as fold change in mitoxantrone IC50 at 2 uM after 72 hrs by CCK8 assay relative to mitoxantrone IC50; assay type: cell-based; conditions: human, hek293, 72 h; procedure, shortened: as §1
[15] = tested on: NCI-H460; test: Effect on mitoxantrone-induced cytotoxicity against human H460 cells assessed as change in mitoxantrone IC50 at 3 uM after 72 hrs by MTT assay relative to mitoxantrone IC50; assay type: functional
Procedure, shortened: (§4)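 Parental S1 colon and H460 lung cancer cells were exposed for 72 h to a mitoxantrone or topotecan concentration series, with or without modulator at 0.5–3.0 μM, and read by MTT. Fold-reversal is IC50 without modulator divided by IC50 with modulator, taken from dose-response curves of three independent experiments.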

[16] = tested on: S1; test: Effect on mitoxantrone-induced cytotoxicity against human S1 cells assessed as fold change in mitoxantrone IC50 at 3 uM after 72 hrs by MTT assay relative to mitoxantrone IC50; assay type: functional; procedure, shortened: as §4

inhibition (INH) [3]: Dose-dependent effect
fold change (FC) [6]: 1
fold change (FC) [7]: 4.6
inhibition (INH) [10]: Dose-dependent effect
fold change (FC) [11]: 2.2
Activity [12]: Not Active
SMILES: C=CC(C)(C)c1cc(/C=C/C(=O)c2ccc(O)cc2)c(OC)cc1O [LICOAGROCHACONE A]
fold change (FC) [1]: 0.9
Activity [2]: 3%
viability at 10 µM [4]: 44.1%
fold change (FC) [5]: 0.9
fold change (FC) [8]: 2 - 6
Activity [9]: Non-Toxic
fold change (FC) [13]: 0.7
fold change (FC) [14]: 1
fold change (FC) [15]: 1.1
fold change (FC) [16]: 1
